Assay results reported in ChEMBL document CHEMBL4270591, “Exploitation of new chalcones and 4H-chromenes as agents for cancer treatment” (Eur J Med Chem, 2018).
Calls of active or inactive are those of the source. The calls are words filed in the database; no cut-off is given here.

system: Hs-578T; test: Anticancer activity against human Hs 578T cells after 72 hrs by sulforhodamine B assay; type: functional, cell-based; details: not given
Method in brief: (§1)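 Cells seeded at 3000 cells/100 µL per well, left to adhere overnight (18-20 h), then exposed to a range of compound concentrations for 72 h. Vehicle control was 0.5% DMSO. Cytotoxicity was read by sulforhodamine B at 490 nm, with 690 nm as background. IC50 came from sigmoidal variable-slope nonlinear regression on log-transformed data, from at least three independent experiments, each in triplicate.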

In order of falling IC50:
1. N#CC1=C(N)Oc2ccc(Br)cc2C1CC(=O)c1ccc(Br)cc1 (stereo not given)  16.5 µM
2. COc1cccc(C(=O)CC2C(C#N)=C(N)Oc3ccc(Br)cc32)c1 (stereo not given)  10.3 µM
3. COc1cc(Br)cc(/C=C/C(=O)c2ccc(Cl)cc2)c1O  5.33 µM
4. Cc1ccc(C(=O)/C=C/c2cc(Cl)ccc2O)cc1  4.8 µM
5. Cc1ccc(C(=O)/C=C/c2cc(Br)ccc2O)cc1  1.6 µM
6. COc1cccc2c1C(=O)c1c(O)c3c(c(O)c1C2=O)C[C@@](O)(C(=O)CO)C[C@@H]3O[C@H]1C[C@H](N)[C@H](O)[C@H](C)O1 [DOXORUBICIN]  0.52 µM

system: not listed separately; test: Cytotoxicity against human MCF10A cells assessed as cell viability at 10 uM after 72 hrs by sulforhodamine B assay relative to control; type: cell-based, MCF-10A; details: read-out: Activity

In order of rising viability at 72 h, 10 µM:
1. Cc1ccc(C(=O)/C=C/c2cc(Br)ccc2O)cc1  32.4%
2. N#CC1=C(N)Oc2ccc(Br)cc2C1CC(=O)c1ccc(Br)cc1 (stereo not given)  32.6%
3. Cc1ccc(C(=O)/C=C/c2cc(Cl)ccc2O)cc1  33.5%
4. COc1cc(Br)cc(/C=C/C(=O)c2ccc(Cl)cc2)c1O  35.2%
5. COC(=O)C1=C(N)Oc2ccc(Br)cc2C1CC(=O)c1ccc(Br)cc1 (stereo not given)  39.9%
6. Cc1ccc(C(=O)CC2C(C#N)=C(N)Oc3ccc(Cl)cc32)cc1 (stereo not given)  41.8%
7. COc1cccc(C(=O)CC2C(C#N)=C(N)Oc3ccc(Br)cc32)c1 (stereo not given)  101%

system: MCF7; test: Induction of microtubule disruption in human MCF7 cells at IC50 after 12 hrs by DAPI staining based microscopic analysis; type: cell-based; details: not given
Method in brief: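 MCF-7 cells seeded at 2.0×10^5 per well and incubated overnight. Treatment at IC50 for 12 h, with 0.5% DMSO vehicle and paclitaxel (2 µM) as reference. Fixation in methanol for 20 min at -20 °C and blocking in 5% BSA. β-tubulin antibody (1:200) for 2 h, fluorescent secondary for 1 h, and DAPI nuclear counterstain. Confocal imaging with a 60x oil objective, 405/488 nm excitation.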

In the case of Cc1ccc(C(=O)/C=C/c2cc(Cl)ccc2O)cc1, the Activity is reported as “inactive”.

system: MCF7; test: Antimigratory activity against human MCF7 cells assessed as reduction in cell migration at half IC50 to IC50 after 12 to 48 hrs by microscopy based wound healing assay; type: functional; details: not given
Method in brief: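 Wound healing: MCF-7 cells plated at 9.0 × 10^5 per 2 mL and grown overnight to confluence. Two scratches made with a pipette tip, then wash with PBS. Treatment at IC50 or ½ IC50, or 0.5% DMSO. Four positions per wound were imaged at 0, 12, 24 and 48 h at 100x. Migration distances were measured and normalised to control. Three independent experiments.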

In the case of Cc1ccc(C(=O)/C=C/c2cc(Cl)ccc2O)cc1, the Activity is reported as “inactive”.

system: MCF7; test: Induction of apoptosis in human MCF7 cells assessed as increase in cleaved PARP level at IC50 after 24 hrs by Western blot analysis; type: functional, cell-based; details: not given
Method in brief: (§2)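 MCF-7 cells at 70-80% confluence were treated at IC50 or with 0.5% DMSO for 24 h. Lysis in Tris/NaCl/EDTA buffer with NP-40, Triton X-100, phosphatase and protease inhibitors. 20 µg protein run on 12% SDS-PAGE and transferred to nitrocellulose. Probed overnight at 4 °C with anti-PARP (1:500) or anti-BIM (1:1000), then HRP secondaries and chemiluminescence. At least two independent experiments.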

With Cc1ccc(C(=O)/C=C/c2cc(Cl)ccc2O)cc1 the Activity was “Active”.

system: not listed separately; test: Selectivity index, ratio of IC50 for human MCF10A cells in presence of doxorubicin to IC50 for human MCF7 cells in presence of doxorubicin; type: toxicity; details: MCF10A cells and MCF7 cells, read-out: Ratio IC50

Compound Cc1ccc(C(=O)/C=C/c2cc(Cl)ccc2O)cc1 has a selectivity ratio of 3.07.

system: MCF7; test: Anticancer activity against human MCF7 cells assessed as cell viability at 30 uM after 72 hrs by sulforhodamine B assay relative to control; type: functional; details: MCF7, 72 h, read-out: Activity

In order of falling viability at 30 µM:
1. Cc1ccc(C(=O)CC2C(C#N)=C(N)Oc3ccc(Cl)cc32)cc1 (stereo not given)  49%
2. COC(=O)C1=C(N)Oc2ccc(Br)cc2C1CC(=O)c1ccc(Br)cc1 (stereo not given)  34.8%
3. COc1cccc(C(=O)CC2C(C#N)=C(N)Oc3ccc(Br)cc32)c1 (stereo not given)  34.4%
4. N#CC1=C(N)Oc2ccc(Br)cc2C1CC(=O)c1ccc(Br)cc1 (stereo not given)  34.2%
5. Cc1ccc(C(=O)/C=C/c2cc(Br)ccc2O)cc1  31.8%
6. COc1cc(Br)cc(/C=C/C(=O)c2ccc(Cl)cc2)c1O  28%
7. Cc1ccc(C(=O)/C=C/c2cc(Cl)ccc2O)cc1  27.7%

system: Hs-578T; test: Anticancer activity against human Hs 578T cells assessed as cell viability at 30 uM after 72 hrs by sulforhodamine B assay relative to control; type: functional; details: read-out: Activity

In order of falling viability at 30 µM:
1. Cc1ccc(C(=O)CC2C(C#N)=C(N)Oc3ccc(Cl)cc32)cc1 (stereo not given)  155%
2. COC(=O)C1=C(N)Oc2ccc(Br)cc2C1CC(=O)c1ccc(Br)cc1 (stereo not given)  94.8%
3. N#CC1=C(N)Oc2ccc(Br)cc2C1CC(=O)c1ccc(Br)cc1 (stereo not given)  93.8%
4. Cc1ccc(C(=O)/C=C/c2cc(Cl)ccc2O)cc1  70.5%
5. COc1cc(Br)cc(/C=C/C(=O)c2ccc(Cl)cc2)c1O  60.3%
6. Cc1ccc(C(=O)/C=C/c2cc(Br)ccc2O)cc1  46.7%
7. COc1cccc(C(=O)CC2C(C#N)=C(N)Oc3ccc(Br)cc32)c1 (stereo not given)  37.9%

system: MCF7; test: Induction of apoptosis in human MCF7 cells at IC50 after 48 hrs by Annexin-V-FITC/propidium iodide staining based flow cytometry; type: functional, cell-based; details: not given
Method in brief: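 Floating and adherent cells were pooled and resuspended in binding buffer. Staining with FITC-annexin V and PI for 15 min at room temperature in the dark, followed by flow cytometry quadrant analysis normalised to untreated cells. Two independent experiments, triplicates within each.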

For Cc1ccc(C(=O)/C=C/c2cc(Cl)ccc2O)cc1, the Activity was “inactive”.

system: MCF7; test: Antiproliferative activity against human MCF7 cells after 72 hrs in presence of doxorubicin by sulforhodamine B assay; type: functional, cell-based; details: MCF7, 72 h

Cc1ccc(C(=O)/C=C/c2cc(Cl)ccc2O)cc1 showed an IC50 of 0.27 µM.

system: MCF7; test: Cell cycle arrest in human MCF7 cells at IC50 after 48 hrs by propidium iodide staining based flow cytometry; type: functional; details: not given
Method in brief: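 MCF-7 cells seeded at 2.5×10^5 per well and grown overnight. […] Cells fixed in 70% ethanol for at least 30 min at 4 °C, then stained with PI (50 µg/mL) plus RNase A and Triton X-100 for 1 h in the dark at […]. Flow cytometry with 488 nm excitation gave the phase distribution. Two independent biological replicates.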

With Cc1ccc(C(=O)/C=C/c2cc(Cl)ccc2O)cc1 the Activity was “inactive”.

system: Hs-578T; test: Anticancer activity against human Hs 578T cells assessed as cell viability at 10 uM after 72 hrs by sulforhodamine B assay relative to control; type: functional; details: read-out: Activity

In order of rising viability at 10 µM:
1. COc1cc(Br)cc(/C=C/C(=O)c2ccc(Cl)cc2)c1O  53.8%
2. Cc1ccc(C(=O)/C=C/c2cc(Br)ccc2O)cc1  55.8%
3. Cc1ccc(C(=O)/C=C/c2cc(Cl)ccc2O)cc1  66.3%
4. N#CC1=C(N)Oc2ccc(Br)cc2C1CC(=O)c1ccc(Br)cc1 (stereo not given)  67.6%
5. COc1cccc(C(=O)CC2C(C#N)=C(N)Oc3ccc(Br)cc32)c1 (stereo not given)  71.5%
6. COC(=O)C1=C(N)Oc2ccc(Br)cc2C1CC(=O)c1ccc(Br)cc1 (stereo not given)  90%
7. Cc1ccc(C(=O)CC2C(C#N)=C(N)Oc3ccc(Cl)cc32)cc1 (stereo not given)  92.3%

system: MCF-10A; test: Cytotoxicity against human MCF10A cells after 72 hrs in presence of doxorubicin by sulforhodamine B assay; type: cell-based; details: not given

With Cc1ccc(C(=O)/C=C/c2cc(Cl)ccc2O)cc1 the IC50 was 1.1 µM.

system: MCF7; test: Anticancer activity against human MCF7 cells assessed as cell viability at 10 uM after 72 hrs by sulforhodamine B assay relative to control; type: functional; details: MCF7, 72 h, read-out: Activity

In order of rising viability at 10 µM:
1. Cc1ccc(C(=O)/C=C/c2cc(Br)ccc2O)cc1  27.3%
2. Cc1ccc(C(=O)/C=C/c2cc(Cl)ccc2O)cc1  36.8%
3. N#CC1=C(N)Oc2ccc(Br)cc2C1CC(=O)c1ccc(Br)cc1 (stereo not given)  47.2%
4. COc1cccc(C(=O)CC2C(C#N)=C(N)Oc3ccc(Br)cc32)c1 (stereo not given)  51.2%
5. COc1cc(Br)cc(/C=C/C(=O)c2ccc(Cl)cc2)c1O  53.3%
6. COC(=O)C1=C(N)Oc2ccc(Br)cc2C1CC(=O)c1ccc(Br)cc1 (stereo not given)  72.5%
7. Cc1ccc(C(=O)CC2C(C#N)=C(N)Oc3ccc(Cl)cc32)cc1 (stereo not given)  85.5%

system: MCF7; test: Antiproliferative activity against human MCF7 cells at IC50 after 48 hrs by Brdu incorporation assay relative to control; type: functional; details: not given
Method in brief: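 Labelling with 20 µM BrdU (final) for 6 h. FixDenat 30 min, then anti-BrdU-POD 90 min at room temperature. Substrate colour for 5-10 min, stopped with H2SO4, absorbance at 450 nm (reference 690 nm). Cell-free blanks included. At least three independent experiments in triplicate.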

Cc1ccc(C(=O)/C=C/c2cc(Cl)ccc2O)cc1 gave an Activity of over 50%.

system: MCF-10A; test: Cytotoxicity against human MCF10A cells after 72 hrs by sulforhodamine B assay; type: cell-based; details: not given; method in brief: as §1

In order of falling IC50:
1. Cc1ccc(C(=O)/C=C/c2cc(Cl)ccc2O)cc1  24.2 µM
2. COc1cccc(C(=O)CC2C(C#N)=C(N)Oc3ccc(Br)cc32)c1 (stereo not given)  18.9 µM
3. N#CC1=C(N)Oc2ccc(Br)cc2C1CC(=O)c1ccc(Br)cc1 (stereo not given)  14.7 µM
4. COc1cc(Br)cc(/C=C/C(=O)c2ccc(Cl)cc2)c1O  12.1 µM
5. Cc1ccc(C(=O)/C=C/c2cc(Br)ccc2O)cc1  6.52 µM
6. COc1cccc2c1C(=O)c1c(O)c3c(c(O)c1C2=O)C[C@@](O)(C(=O)CO)C[C@@H]3O[C@H]1C[C@H](N)[C@H](O)[C@H](C)O1 [DOXORUBICIN]  1.54 µM

system: MCF7; test: Induction of apoptosis in human MCF7 cells assessed as decrease in Bcl-xL level at IC50 after 48 hrs by Western blot analysis; details: not given

In the case of Cc1ccc(C(=O)/C=C/c2cc(Cl)ccc2O)cc1, the Activity is reported as “Active”.

system: MCF7; test: Anticancer activity against human MCF7 cells after 72 hrs by sulforhodamine B assay; type: functional, cell-based; details: MCF7, 72 h; method in brief: as §1

In order of rising IC50:
1. Cc1ccc(C(=O)/C=C/c2cc(Br)ccc2O)cc1  2 µM
2. Cc1ccc(C(=O)/C=C/c2cc(Cl)ccc2O)cc1  3.98 µM
3. COc1cc(Br)cc(/C=C/C(=O)c2ccc(Cl)cc2)c1O  5.15 µM
4. COc1cccc(C(=O)CC2C(C#N)=C(N)Oc3ccc(Br)cc32)c1 (stereo not given)  5.94 µM
5. N#CC1=C(N)Oc2ccc(Br)cc2C1CC(=O)c1ccc(Br)cc1 (stereo not given)  7.24 µM

system: not listed separately; test: Cytotoxicity against human MCF10A cells assessed as cell viability at 30 uM after 72 hrs by sulforhodamine B assay relative to control; type: cell-based, MCF-10A; details: read-out: Activity

In order of falling viability at 72 h, 30 µM:
1. Cc1ccc(C(=O)CC2C(C#N)=C(N)Oc3ccc(Cl)cc32)cc1 (stereo not given)  53.3%
2. Cc1ccc(C(=O)/C=C/c2cc(Cl)ccc2O)cc1  51.1%
3. Cc1ccc(C(=O)/C=C/c2cc(Br)ccc2O)cc1  49.4%
4. COc1cc(Br)cc(/C=C/C(=O)c2ccc(Cl)cc2)c1O  47.8%
5. COc1cccc(C(=O)CC2C(C#N)=C(N)Oc3ccc(Br)cc32)c1 (stereo not given)  43.7%
6. N#CC1=C(N)Oc2ccc(Br)cc2C1CC(=O)c1ccc(Br)cc1 (stereo not given)  43.6%
7. COC(=O)C1=C(N)Oc2ccc(Br)cc2C1CC(=O)c1ccc(Br)cc1 (stereo not given)  43.2%

system: MCF7; test: Induction of apoptosis in human MCF7 cells assessed as increase in Bim level at IC50 after 24 hrs by Western blot analysis; type: functional, cell-based; details: not given; method in brief: as §2

In the case of Cc1ccc(C(=O)/C=C/c2cc(Cl)ccc2O)cc1, the Activity is reported as “Active”.
